STAT3 inh-1: reduces IL-6 driven STAT3 reporter signal | U3A cells, IL-6 STAT3-luciferase reporter, luminescence; host cell line lacks STAT1 | inhibition, % at 5.5 µM | actives 0.89% (n = 190,000) | AID 862;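 active = inhibition above the mean inhibition across all screened compounds plus 3 SD, cut at about 44% in these data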
PPC-1+TRAIL kill: kills PPC-1 cancer cells in the presence of TRAIL; PPC-1 cells + TRAIL, ATPLite viability luminescence; cell killing (% activity), % at 4 µM or 5 µM; actives 0.41% (n = 220,000); AID 1443;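 active = cell killing above 50% in the first pass at 4 µM, then a duplicate retest at 5 µM averaging 50% or more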
C8 TRAIL sens: caspase-8 TRAIL sensitization. actives 1% (n = 360,000). AID 624354. inhibition (viability loss, TRAIL sensitization), % at 10 µM. NB7+C8 cells + TRAIL, ATPlite viability luminescence;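 active = compounds causing at least 50% loss of cell viability in the single-dose screen, relative to plate controls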
STAT1 inh: STAT1 signaling inhibition | NIH 3T3 STAT1-luciferase reporter, IFN-gamma, luminescence | inhibition, % at 5.5 µM | actives 0.35% (n = 200,000) | AID 920;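 active = inhibition above a set limit, the mean inhibition across all tested compounds plus 3 SD, cut at about 34% in these data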
STAT3 activator: increases IL-6 driven STAT3 reporter signal | U3A cells, IL-6 STAT3-luciferase reporter, luminescence; 100% = signal with IL-6 EC80 alone | activation (% of control), % at 5.6 µM | actives 0.91% (n = 190,000) | AID 871;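 active = activation above the screen-wide mean of compound activation plus 3 SD, cut at about 130% in these data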
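Test system: STAT3-luciferase reporter U3A cells; Detection: reporter luminescence signal; Times: 1 h compound pre-exposure, 6 h IL-6 stimulation, 37 °C; Benchmarks: IL-6-only high control; Also added: IL-6 stimulus at 33 ng/mL final.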
STAT3 inh-2: STAT3 inhibition, confirmation assay. shares compounds with STAT3 inh-1. U3A cells, IL-6 STAT3 luciferase reporter, luminescence; cell line lacks STAT1. inhibition, % at 5.7 µM. actives 45% (n = 1,200);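 active = inhibition above the hit cutoff computed for the primary STAT3 screen, cut at about 44% in these data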
NFkB inh STAT3ct: inhibits NF-kappaB, counter-screen to STAT3 inhibitors; inhibition, % at 5.7 µM; shares compounds with STAT3 inh-1; actives 36% (n = 1,200); HEK293T NF-kB luciferase reporter, TNF-alpha induced;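 active = inhibition above the mean of solvent-only control wells plus 3 SD, cutoff set per campaign, cut at about 13% in these data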
STAT1 inh STAT3c: STAT1 inhibition in STAT3 inhibitor counter-screen; shares compounds with STAT3 inh-1; NIH 3T3 STAT1-luciferase reporter, IFN-gamma induced, luminescence; inhibition, % at 5.7 µM; actives 27% (n = 1,200); AID 1317;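 active = inhibition above the mean plus 3 SD of solvent-only control wells, limit set per screening run, cut at about 16% in these data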
A number is an active result; – = inactive; · = no result shown. The list is not random: actives were taken first. Their share in the collection is about 1.8%.

SMILES	STAT3 inh-1	PPC-1+TRAIL kill	C8 TRAIL sens	STAT1 inh	STAT3 activator	STAT3 inh-2	NFkB inh STAT3ct	STAT1 inh STAT3c
CCN(CC)c1ccc2cc(NC(=O)CCC(=O)O)c(=O)oc2c1	70	–	–	–	–	65	29	28
Cc1ccc(C)c(NC(=O)COC(=O)c2c(C)nn(-c3ccccc3)c2C)c1	·	·	–	·	·	·	·	·
O=C(c1cc(COc2ccc3ncccc3c2)on1)N1CCCC1	·	·	–	·	·	·	·	·
Cc1ccn2cc(-c3cc4ccccc4oc3=O)nc2c1	75	–	–	–	–	44	27	–
CCOC(=O)c1ccc(COc2ccc(C(C)C)cc2)o1	–	–	–	–	–	·	·	·
COc1ccc(C(=O)Nc2cccc(C)n2)cc1S(=O)(=O)N1CCCc2ccccc21	·	·	–	·	·	·	·	·
O=C(NCc1ccccc1)c1cccc(COc2ccc3c(c2)CCC3)c1	56.1	–	–	–	–	45.0	33.9	27.4
CC(NC(=O)c1ccccc1)C(=O)NC1CCCc2ccccc21 (stereo not given)	·	·	–	·	·	·	·	·
CCOc1ccc(NC(=O)c2cnsn2)cc1	48.7	–	–	–	–	–	–	–
O=C(O)/C=C/c1ccc2ccccc2n1	–	–	–	–	–	·	·	·
Cn1c(N=NC(=O)c2ccccc2)c(O)c2ccccc21	46.4	–	60.4	–	–	–	–	–
COc1ccccc1OCC(=O)c1[nH]c(C)c(C(C)=O)c1C	55.8	–	–	–	–	46.3	–	–
O=Cc1nccc2ccccc12	·	·	–	·	·	·	·	·
O=C(c1cc2sccc2n1Cc1ccc(F)cc1)N1CCN(c2nc3ccccc3s2)CC1	47	–	–	–	–	–	–	17
Cc1nc(Cl)c(S(N)(=O)=O)c(C)c1Cl	–	–	–	–	–	·	·	·
CCc1nc2ccc(C(=O)Nc3ccc(NC(C)=O)cc3)cn2c1N(C)CCC(C)C	·	·	–	·	·	·	·	·
O=C1c2ccc([N+](=O)[O-])cc2C(=O)N1c1ccc([N+](=O)[O-])cn1	·	·	–	·	·	·	·	·
CC1CCC2C(=O)N(c3ccccc3OC(=O)c3ccccc3)C(=O)C2C1 (stereo not given)	43.9	–	–	–	–	45.0	–	–
C=CCn1c(C)cc(C2=NNC(=NC(C)(C)C)SC2)c1C	57.6	–	70.3	–	–	45.5	28.0	–
CC(C)c1ccc(CN(C(=O)/C=C/c2ccco2)C2CCS(=O)(=O)C2)cc1 (stereo not given)	·	–	–	·	·	·	·	·
O=C(Nc1ccccc1)C(=O)Nc1ccccn1	70	–	–	–	–	–	–	–
O=C(Nc1ccc(SC(F)F)cc1)c1ccc2nccnc2c1	48.2	–	–	–	–	–	–	–
Cc1cccc(-n2ncc3c(N4CCCC4)ncnc32)c1	67	–	80	–	–	–	–	–
Oc1c(C=Nc2ccccc2)sc2ccccc12	66	·	–	–	–	–	–	–
CCOc1ccc(OCc2cccc(C(=O)N3CCCC3)c2)cc1	53	–	–	42	–	–	17	–
SMILES	STAT3 inh-1	PPC-1+TRAIL kill	C8 TRAIL sens	STAT1 inh	STAT3 activator	STAT3 inh-2	NFkB inh STAT3ct	STAT1 inh STAT3c
NC(=O)c1oc2ccccc2c1NC(=O)c1ccc(F)cc1	–	–	–	–	–	·	·	·
N#Cc1c(NC(=O)CSc2ncn[nH]2)sc2c1CCCCC2	70.7	–	–	–	–	67.7	29.6	–
O=C(O)c1cc2c(N3CCC(Cc4ccccc4)CC3)ncnc2s1	–	–	–	–	–	·	·	·
O=C(Nc1cccc(-c2nc3ccccc3s2)c1)c1ccc2c(c1)OCO2	–	–	–	–	–	·	·	·
O=C(Nc1cccnc1Cl)c1ccc(Cl)cc1	·	·	–	·	·	·	·	·
CC12CCC(=O)N1C(C(=O)Nc1nnc(SCc3ccc(F)cc3)s1)CS2 (stereo not given)	·	·	–	·	·	·	·	·
C=CCN=C1NN=C(c2cc(C)n(CCOC)c2C)CS1	77.6	–	–	–	–	–	–	–
O=C(Nc1cccc(O)c1)C(=O)Nc1ccccn1	71	–	71	–	–	51	–	–
CC1CCN(S(=O)(=O)c2ccc(NC(=O)c3ccncc3)cc2)CC1	·	·	–	·	·	·	·	·
COc1ccc(/C=N/N=C(\N)c2nonc2N)cc1	51	–	–	–	–	–	–	–
O=S(=O)(c1ccc2c(c1)OCCO2)N1CCC(c2nc3ccccc3s2)CC1	53	–	–	–	–	44	–	–
CC1(C(=O)O)CCC(C(=O)NNC(=O)c2ccccc2Cl)C1(C)C (stereo not given)	·	·	–	·	·	·	·	·
Cc1ccsc1/C=N/Nc1nc(=O)[nH]nc1C	52.9	–	–	–	–	–	–	–
Cc1ccc(C(=O)/C=C2\NCC(C)NC2=O)cc1 (stereo not given)	65.1	–	–	–	–	–	–	–
CC(C)n1cnnc1SCC(=O)Nc1cccc(S(=O)(=O)N(C)c2ccccc2)c1	·	–	–	·	·	·	·	·
O=C(Nc1ccn(Cc2ccccc2F)n1)c1ccc(COc2ccc(Br)cc2)cc1	47.0	–	–	–	–	52.2	–	–
O=C1COc2ccc(C(=O)COC(=O)c3cc(S(=O)(=O)N4CCOCC4)ccc3F)cc2N1	·	·	–	·	·	·	·	·
CCCn1c(-c2ccc(OC)cc2)nc2ccccc21	–	–	–	–	–	·	·	·
O=C(COc1ccccc1[N+](=O)[O-])Nc1cccnc1	–	–	–	–	–	·	·	·
CCOc1ccccc1N1CCN(C(=O)c2ccc3nc(N)sc3c2)CC1	·	·	–	·	·	·	·	·
COc1ccc(CN2C(=O)c3cccnc3C2=O)cc1S(=O)(=O)N(C)c1cccc(C)c1	·	·	–	·	·	·	·	·
COc1ccc(/C=N/NC(=S)Nc2cccc(C(=O)O)c2)cc1	77.7	–	–	–	–	52.2	–	–
Nc1nn(-c2cccc(F)n2)cc1-c1ccccc1	–	–	–	–	–	·	·	·
Clc1nc2c(-c3ccccc3)nnn2c2ccccc12	·	–	–	·	·	·	·	·
O=C(/C=C/c1ccc(O)c(O)c1)NC(=O)c1ccccc1O	·	·	–	·	·	·	·	·
CCOC(=O)c1ccc(NC(=O)CCS(=O)(=O)Cc2ccccc2)cc1	·	·	–	·	·	·	·	·
CN(C)c1ccc(N/C=C/C(=O)c2ccco2)cc1	60	–	62	–	–	–	25	–

Assay outcomes from PubChem.
